Screening results (PubChem)
Most compounds without a hit are left out; they make up all but 1.6% or so of the library.
procasp3 activ: activates human procaspase-3 | recombinant procaspase-3 D3A, Ac-DEVD-pNA absorbance 405 nm | 0.11% of 330,000 active | activation, % at 8.5 µM;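 active = activation above the mean of all tested compounds plus 3 SD, cut at about 21% in these data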
Target sequence (P42574 whole entry D9A/D28A/D175A): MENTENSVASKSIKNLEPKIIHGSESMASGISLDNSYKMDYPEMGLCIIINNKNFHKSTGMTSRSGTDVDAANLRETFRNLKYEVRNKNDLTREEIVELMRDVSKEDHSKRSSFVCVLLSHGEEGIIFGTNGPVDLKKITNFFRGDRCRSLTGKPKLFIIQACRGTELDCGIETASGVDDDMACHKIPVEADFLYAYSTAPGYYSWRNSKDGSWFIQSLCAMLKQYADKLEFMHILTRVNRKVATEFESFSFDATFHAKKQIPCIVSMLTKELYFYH
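material = Procaspase-3 D3A mutant | probe or stimulus = Ac-DEVD-pNA | compound = single dose, 8.5 µM nominal compound, 0.8% DMSO | timing = 1 h preincubation, 2 h reaction | measured by = 405 nm absorbance of p-nitroaniline, reads at 0 and 120 min | benchmarks = DMSO-only low control, 5 µM PC-3 D3A high control | repeats = singlicate, each compound tested once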
HGIII-sPLA2 inh: Blocks human group III sPLA2 activity; Q9NZ20; QFRET BODIPY PC-A2 liposome hydrolysis, fluorescence; inhibition, % at 12.2 µM; 0.56% of 370,000 active; AID 743126;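 active = inhibition above mean plus 3 SD of compounds lying within the high and low control bounds, cut at about 19% in these data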
PLCb3 inh: blocks human PLC-beta3 enzyme activity; Q01970; Purified PLC-beta3, fluorogenic substrate, fluorescence; inhibition, % at 12.2 µM; 0.18% of 370,000 active; in the data active = inhibition above about 11%
proCasp7 act: counter-screen: procaspase-7 (human) activation | P55210 | recombinant procaspase-7, Ac-DEVD-pNA absorbance 405 nm; D23A/D198A/D206A triple mutant, cannot self-cleave; scale: DMSO 0, 5 µM enzyme 100 | activation, % at 8.5 µM | 0.093% of 330,000 active | AID 463210;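 active = percent activation above the screen-wide mean plus 3 SD, cut at about 25% in these data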
Target sequence (P55210 whole entry D23A/D198A/D206A): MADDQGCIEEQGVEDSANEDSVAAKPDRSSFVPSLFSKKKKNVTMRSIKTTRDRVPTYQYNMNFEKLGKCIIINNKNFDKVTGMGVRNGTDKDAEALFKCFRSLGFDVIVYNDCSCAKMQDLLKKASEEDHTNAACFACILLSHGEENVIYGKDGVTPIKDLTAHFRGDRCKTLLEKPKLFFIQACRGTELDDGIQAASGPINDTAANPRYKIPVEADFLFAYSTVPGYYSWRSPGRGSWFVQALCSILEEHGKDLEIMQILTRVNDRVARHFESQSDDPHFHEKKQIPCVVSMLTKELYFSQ
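Detection: p-Nitroaniline absorbance at 405 nm, read at 0 and 120 min; system: Uncleavable procaspase-7 mutant enzyme; evaluation: % activation from two-timepoint absorbance difference, scaled to controls; times: 1 h enzyme–compound preincubation and 2 h substrate reaction, both 25 °C; buffer or medium: Zinc-free HEPES pH 7.4 with 300 mM NaCl, 0.01% Triton X-100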
PLC-gamma1 inh: PLC-gamma1 (human) inhibition, primary screen | P19174 | AID 720700 | 0.84% of 370,000 active | purified PLC-gamma1, fluorogenic substrate, fluorescence | inhibition, % at 12.2 µM
PLCgamma1 ctr: inhibits human PLC-gamma1 in PLC-beta3 counter-screen. 3.1% of 3,300 active. AID 743258. purified PLC-gamma1, fluorogenic substrate, fluorescence. inhibition, % at 12.3 µM. shares compounds with PLC-gamma1 inh
PLCbeta3 conf: human PLC-beta3 inhibition, confirmation | shares compounds with PLC-gamma1 inh | purified PLC-beta3, fluorogenic substrate fluorescence | inhibition, % at 12.3 µM | 1% of 3,300 active | AID 743261; in the data active = inhibition above about 11%
Large screens that a line does not name were inactive (follow-up assays come after a bar, where shown); ! = not confirmed by another sample. Cut-off read from the data, not from the text of the source, unless noted: active = inhibition above about 9.5%; inactive = the rest.

CN1OC[C@@H]2CN(S(=O)(=O)c3cccc(C(F)(F)F)c3)[C@H](c3ccc(N4CCCCC4)cc3)C[C@@H]21	none (no result: procasp3 activ, proCasp7 act)
CC(=O)Nc1ccc(NC(=O)c2cc(-c3cc(F)ccc3OCC3CCCO3)n[nH]2)cc1 (stereo unspecified)	none (no result: procasp3 activ, proCasp7 act)
CCn1c(C)c2c([n+]1CC)CC(C)(C)CC2=O	PLCb3 inh 76.5 | PLCgamma1 ctr inactive | PLCbeta3 conf inactive
Cc1ccccc1NC(=O)CNC(=O)c1ccc(C(F)(F)F)cc1	none
O=C(CCc1nc(-c2ccccc2F)no1)NCCN1CCOCC1	PLCb3 inh 14.4 | PLCgamma1 ctr inactive | PLCbeta3 conf inactive
Cc1ccc(OCC(=O)OCc2c(C)noc2C)cc1C	PLC-gamma1 inh 15 | PLCgamma1 ctr inactive | PLCbeta3 conf inactive
C[C@H](NC(=O)[C@@H]1CSC2c3ccccc3C(=O)N21)C(=O)NCCc1ccc(F)cc1 (stereo partly specified)	PLC-gamma1 inh 12.4 | PLCgamma1 ctr inactive | PLCbeta3 conf inactive
Cc1cnc(CNC(=O)c2csc([C@@H]3C[C@H](O)[C@@H](CO)O3)n2)cn1	none (no result: procasp3 activ, proCasp7 act)
O=C(ON=C1CCN(c2ccc([N+](=O)[O-])cc2)CC1)c1ccccc1	PLC-gamma1 inh 9.9 | PLCgamma1 ctr inactive | PLCbeta3 conf inactive
CC(C)C[C@H]1CN(CCCC[C@H]2CNC(=O)C(=O)N2Cc2ccccc2)C(=O)C(=O)N1Cc1ccccc1	none (no result: procasp3 activ, proCasp7 act)
COc1ccc(-c2nnc(SCC(=O)NCc3cccs3)n2CC(C)C)cc1	PLC-gamma1 inh 10 | PLCgamma1 ctr inactive | PLCbeta3 conf inactive
CCCCn1nnnc1C1(C)CCC(=O)N1Cc1cccnc1 (stereo unspecified)	none (no result: procasp3 activ, proCasp7 act)
O=C(NCc1ccc(Cl)cc1)C(=O)NCC(c1cccnc1)N1CCN(c2ccc(F)cc2)CC1 (stereo unspecified)	none
NC(N)=N/N=C(\N=Nc1ccccc1)c1cccc2cccnc12	none (no result: procasp3 activ, proCasp7 act)
Cc1cccc(-c2nc3ccccc3c(=O)n2NC(=O)/C=C/c2ccc([N+](=O)[O-])cc2)c1	none
COc1ccc(OCc2ccc(C(=O)O)cc2)cc1	PLC-gamma1 inh 9.9 | PLCgamma1 ctr inactive | PLCbeta3 conf inactive
O=C(/C=C/Nc1ccc(F)c(Cl)c1)c1ccccc1	none
O=C1/C(=C/C=C/c2ccco2)SC(=S)N1NS(=O)(=O)c1ccccc1	none
Cc1cccc(OCC(=O)O/N=C(\N)c2ccncc2)c1	none
Cc1cccc(NC(=O)C2C3C=CC(C4CC34)C2C(=O)O)c1 (stereo unspecified)	none
CC(C)Cc1ccc(S(=O)(=O)Nc2cccnc2)cc1	PLC-gamma1 inh 9.8 | PLCgamma1 ctr inactive | PLCbeta3 conf inactive
COC(=O)[C@]12C[C@H](CC(=O)N3CCCCC3)C(=O)N(Cc3ccccc3)C1=C[C@H](C(C)C)O[C@@H]2C1CC1	PLCb3 inh 13 (no result: procasp3 activ, proCasp7 act) | PLCgamma1 ctr inactive | PLCbeta3 conf inactive
Nc1ccc(N2CCCCC2)c2nonc12	PLC-gamma1 inh 34 | PLCgamma1 ctr inactive | PLCbeta3 conf inactive
Cc1ccc(C(=O)NC(=S)NNC(=O)CCN2CCOCC2)cc1	PLC-gamma1 inh 9.6 | PLCgamma1 ctr inactive | PLCbeta3 conf inactive
CN1C2CC(OC(=O)C(CO)c3ccccc3)CC1C1OC12 (stereo unspecified)	PLC-gamma1 inh 10! (no result: procasp3 activ, proCasp7 act) | PLCgamma1 ctr inactive | PLCbeta3 conf inactive
N/C(CSc1ncccc1C(F)(F)F)=N\O	PLC-gamma1 inh 9.8 | PLCgamma1 ctr inactive | PLCbeta3 conf inactive
CCCSc1nnc(CSc2nc(C)cc(C)n2)n1C	none
Cc1ccc(N2CC(C(=O)Nc3ccc(S(=O)(=O)N4CCCC4)cc3)CC2=O)cc1 (stereo unspecified)	PLC-gamma1 inh 15 | PLCgamma1 ctr inactive | PLCbeta3 conf inactive
CCCc1[nH]n(-c2nc3ccccc3s2)c(=O)c1C=NCCCOC	PLC-gamma1 inh 11 | PLCgamma1 ctr inactive | PLCbeta3 conf inactive
CCN1C(=O)C(CC(=O)Nc2ccc(OC)cc2)N(CCc2ccc(OC)cc2)C1=S (stereo unspecified)	PLCb3 inh 14 | PLCgamma1 ctr inactive | PLCbeta3 conf inactive
O=C(CCc1ccccc1)N[C@H]1[C@H](OC(=O)c2cnccn2)CCC[C@@]12C(=O)N(Cc1ccccc1)c1ccccc12	none (no result: procasp3 activ, proCasp7 act)
O=c1[nH][nH]c2c1[C@H](c1ccc(F)cc1)O[C@H](CCc1ccccc1)C2	none (no result: procasp3 activ, proCasp7 act)
CC1=CC2=NC(=O)/C(=C\c3ccc(OC(=O)c4ccco4)cc3)C(=N)N2O1	PLCb3 inh 12.2 | PLCgamma1 ctr inactive | PLCbeta3 conf inactive
CSc1cccc(NC(=S)N(CCCN2CCCC(C)C2)Cc2cccs2)c1 (stereo unspecified)	none
CCOC(=O)CCC(NC(=O)CCC(=O)NC(CCC(=O)OCC)C(=O)OCC)C(=O)OCC (stereo unspecified)	none
NC(=O)c1ncn([C@@H]2O[C@H](CNCc3cc(Cl)ccc3OCc3ccc(Cl)cc3)[C@@H](O)[C@H]2O)n1	none (no result: procasp3 activ, proCasp7 act)
CCOC(=O)C1=C(C)NC(C)=C(C(=O)OCC)C1c1cccc([N+](=O)[O-])c1	none (no result: procasp3 activ, proCasp7 act)
O=C(NCc1cccc(C(F)(F)F)c1)C1CC2Cn3c(nc4ccccc43)C2N1Cc1ccccc1 (stereo unspecified)	PLCb3 inh 12 | PLCgamma1 ctr inactive | PLCbeta3 conf inactive
Cc1ccc2[nH]c(O)c(N=NC(=O)CCc3ccccc3)c2c1Br	PLC-gamma1 inh 9.9 | PLCgamma1 ctr inactive | PLCbeta3 conf inactive
CCCCn1c(SCC(=O)Nc2nnc(C(C)C)s2)nc2c1c(=O)n(C)c(=O)n2C	none
Cc1ccc(S(=O)(=O)N2CCCCC2)cc1C(=O)N1CCCCCC1	none
COc1cccc(Nc2nc(C(N)Cc3ccccc3)cs2)n1 (stereo unspecified)	none (no result: procasp3 activ, proCasp7 act)
O=C(NC1CCCCCCC1)c1ccco1	PLC-gamma1 inh 11 | PLCgamma1 ctr inactive | PLCbeta3 conf inactive
Cc1nc(C(F)(F)F)ccc1C(=O)N1CCC1(C)C(=O)NS(=O)(=O)c1ccc2c(c1)CCO2 (stereo unspecified)	PLC-gamma1 inh 10 (no result: procasp3 activ, proCasp7 act) | PLCgamma1 ctr inactive | PLCbeta3 conf inactive
Cc1ccc(S(=O)(=O)Nc2ccc3c(c2)CCC3)cc1C	PLC-gamma1 inh 13 | PLCgamma1 ctr inactive | PLCbeta3 conf inactive
N#CCC[C@H]1CC[C@]2(CCCN(Cc3cccc4ccccc34)C2)O1	none (no result: procasp3 activ, proCasp7 act)
COc1ccc(S(=O)(=O)N(CCC#N)Cc2ccco2)cc1OC	none
CC1(C)Cc2cccc(C(=O)NCc3ccco3)c2O1	none
CC(C)(C)NC(=O)NC(=O)COC(=O)Cc1c(Cl)cccc1Cl	PLC-gamma1 inh 9.8 | PLCgamma1 ctr inactive | PLCbeta3 conf inactive
